Results from ChEMBL document CHEMBL3526046, “The role of aldehyde oxidase and xanthine oxidase in the biotransformation of a novel negative allosteric modulator of metabotropic glutamate receptor subtype 5” (Drug Metab Dispos, 2012).
One block for each molecule: values may come before it.

Experiments:
Hepatocyte = experiment: Drug level in Sprague-Dawley rat cryopreserved hepatocytes treated with 25 uM VU0409106 by LC-UV-MS analysis; assay type: ADME, cell-based
[1] = Drug level in cynomolgus monkey hepatic S9 fraction treated with 25 uM VU0409106 by LC-UV-MS analysis; assay type: ADME, tissue-based, Macaca fascicularis, Liver
How it was run: (§1)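 Hepatic S9 (5 mg/ml) in 0.1 M potassium phosphate pH 7.4 with 3 mM MgCl2 and 25 µM substrate, 37°C, 1 h under ambient oxygen; NADPH (2 mM) added in select runs. Reactions started by adding substrate. Protein precipitated with 2 volumes MeCN and the supernatant dried under nitrogen, reconstituted in 85:15 10 mM ammonium formate (pH 4.1)-MeCN, then analysed by LC-MS.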

[2] = Drug level in Sprague-Dawley rat hepatic S9 fraction treated with 25 uM VU0409106 by LC-MS/MS analysis in presence of 100 uM hydralazine aldehyde oxidase inhibitor; assay type: ADME, tissue-based, Liver; how it was run: as §1
[3] = Drug level in human hepatic S9 fraction treated with 25 uM VU0409106 by LC-MS/MS analysis in presence of 100 uM hydralazine aldehyde oxidase inhibitor; assay type: ADME, tissue-based, Liver; how it was run: as §1
Plasma [4] = experiment: Retention time in Sprague-Dawley rat plasma treated with 56.6 mg/kg, ip VU0409106 single dose; assay type: ADME, organism-based; set-up: dose 56.6 mg/kg, route intraperitoneal; settings: in vivo
How it was run: (§2)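 Male Sprague-Dawley rats given a single intraperitoneal dose of 56.6 mg/kg. Plasma extracted with 2 volumes acetonitrile and centrifuged; metabolites profiled by LC-MS/MS.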

[5] = Drug level in human hepatic S9 fraction treated with 25 uM VU0409106 by LC-MS/MS analysis in presence of 100 uM raloxifene aldehyde oxidase inhibitor; assay type: ADME, tissue-based, Liver; how it was run: as §1
[6] = Drug level in human hepatic S9 fraction treated with 25 uM VU0409106 by LC-UV-MS analysis; assay type: ADME, tissue-based, Liver; how it was run: as §1
[7] = Drug level in beagle dog hepatic S9 fraction treated with 25 uM VU0409106 by LC-MS/MS analysis; assay type: ADME, tissue-based, Canis lupus familiaris, Liver; how it was run: as §1
[8] = Drug level in Sprague-Dawley rat hepatic S9 fraction treated with 25 uM VU0409106 by LC-UV-MS analysis; assay type: ADME, tissue-based, Liver; how it was run: as §1
Plasma [9] = experiment: Drug level in Sprague-Dawley rat plasma treated with 56.6 mg/kg, ip VU0409106 single dose by LC-MS/MS analysis; assay type: ADME, organism-based; set-up: dose 56.6 mg/kg, route intraperitoneal; settings: in vivo; how it was run: as §2
[10] = Drug level in Sprague-Dawley rat hepatic S9 fraction treated with 25 uM VU0409106 by LC-MS/MS analysis in presence of 100 uM allopurinol xanthine oxidase inhibitor; assay type: ADME, tissue-based, Liver; how it was run: as §1
[11] = Drug metabolism in human cryopreserved hepatocytes assessed as hydroxylated pyrimidine metabolite formation at 25 uM by LC-MS/MS analysis in presence of 1-ABT pan-450 inactivator; assay type: ADME, cell-based, Hepatocyte
How it was run: (§3)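 Pooled cryopreserved hepatocytes (2 × 10^6 cells/ml) in Krebs-Henseleit buffer, 25 µM substrate, 37°C for 4 h. Rat donors were 14 males, cynomolgus 4 males, human 20 mixed gender. Cells precipitated with 2 volumes MeCN, centrifuged at 4°C; supernatant dried under nitrogen, reconstituted in 15% aqueous MeCN for LC-MS.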

[12] = Drug metabolism in Sprague-Dawley rat cryopreserved hepatocytes assessed as hydroxylated thiazole metabolite formation at 25 uM by LC-MS/MS analysis in presence of 1-ABT pan-450 inactivator; assay type: ADME, cell-based, Hepatocyte; how it was run: as §3
[13] = Drug metabolism in human hepatic S9 fraction assessed as 3-(2,4-dioxo-1,2,3,4-tetrahydropyrimidin-5-yloxy)-5-fluoro-N-(thiazol-2-yl)benzamide at 1 uM by LC-MS/MS analysis; assay type: ADME, Liver; settings: s9, 1 µM
[14] = Effective half life in Sprague-Dawley rat at 1 mg/kg, iv administered as single dose; assay type: ADME, organism-based; set-up: dose 1 mg/kg, route intravenous; settings: in vivo
How it was run: (§4)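 Cannulated male Sprague-Dawley rats dosed at 1 mg/kg through a jugular catheter in 10% ethanol/70% PEG400/20% saline. Carotid blood drawn at 0.033 to 24 h into chilled EDTA tubes; plasma stored at -80°C. Parameters derived by noncompartmental analysis.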

[15] = Inhibition of group 1 mGluR (unknown origin); set-up: species or system Homo sapiens
[16] = Intrinsic clearance in Sprague-Dawley rat hepatic cytosol at 1 uM; assay type: ADME, tissue-based, Liver
How it was run: (§5)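 Substrate depletion at 1 µM in 0.1 M potassium phosphate pH 7.4, S9 2.5 mg/ml or cytosol 1 mg/ml, ± NADPH 1 mM, 37°C. Sampled at 0, 3, 7, 15, 25 and 45 min, quenched in cold MeCN with internal standard, analysed by LC-MS/MS in triplicate. CLint scaled using 120.7 mg S9 or 80.7 mg cytosol protein.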

[17] = Drug metabolism in human cryopreserved hepatocytes assessed as 3-(2,4-dioxo-1,2,3,4-tetrahydropyrimidin-5-yloxy)-5-fluoro-N-(thiazol-2-yl)benzamide at 25 uM by LC-MS/MS analysis; assay type: ADME, cell-based, Hepatocyte; how it was run: as §3
[18] = Inhibition of group 3 mGluR (unknown origin); set-up: species or system Homo sapiens
[19] = Drug metabolism in human cryopreserved hepatocytes assessed as hydroxylated thiazole metabolite formation at 25 uM by LC-MS/MS analysis in presence of 1-ABT pan-450 inactivator; assay type: ADME, cell-based, Hepatocyte; how it was run: as §3
[20] = Drug metabolism in human hepatic S9 fraction assessed as 3-fluoro-N-(4-methylthiazol-2-yl)-5-(6-oxo-1,6-dihydropyrimidin-5-yloxy)benzamide at 1 uM by LC-MS/MS analysis; assay type: ADME, Liver; settings: s9, 1 µM
[21] = Intrinsic clearance in Sprague-Dawley rat cryopreserved hepatocytes at 1 uM; assay type: ADME, cell-based, Hepatocyte
How it was run: (§6)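 Hepatocyte depletion assay at 2 × 10^6 cells/ml, 37°C, ambient oxygen. Aliquots taken at 0, 15, 30, 60 and 120 min, quenched in ice-cold MeCN containing internal standard, analysed by LC-MS/MS in triplicate. Intrinsic clearance estimated by the substrate depletion method.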

[22] = Intrinsic clearance in Sprague-Dawley rat hepatic S9 fraction at 1 uM in presence of NADPH; assay type: ADME, tissue-based, Liver; how it was run: as §5
[23] = Intrinsic clearance in cynomolgus monkey hepatic S9 fraction at 1 uM; assay type: ADME, tissue-based, Macaca fascicularis, Liver; how it was run: as §5
[24] = Drug metabolism in Sprague-Dawley rat hepatic S9 fraction assessed as 3-fluoro-N-(4-methylthiazol-2-yl)-5-(6-oxo-1,6-dihydropyrimidin-5-yloxy)benzamide at 25 uM by LC-MS/MS analysis; assay type: ADME, Liver; settings: s9, 25 µM
[25] = Intrinsic clearance in human hepatic S9 fraction at 1 uM in presence of NADPH; assay type: ADME, tissue-based, Liver; how it was run: as §5
Plasma [26] = experiment: Drug metabolism in Sprague-Dawley rat plasma assessed as hydroxylated pyrimidine metabolite formation at 56.6 mg/kg, ip single dose by LC-MS/MS analysis; assay type: ADME, organism-based; set-up: dose 56.6 mg/kg, route intraperitoneal; settings: in vivo; how it was run: as §2
[27] = Drug metabolism in Sprague-Dawley rat cryopreserved hepatocytes assessed as hydroxylated pyrimidine metabolite formation at 25 uM by LC-MS/MS analysis in presence of 1-ABT pan-450 inactivator; assay type: ADME, cell-based, Hepatocyte; how it was run: as §3
[28] = Drug metabolism in cynomolgus monkey hepatic S9 fraction assessed as 3-fluoro-N-(4-methylthiazol-2-yl)-5-(6-oxo-1,6-dihydropyrimidin-5-yloxy)benzamide at 1 uM by LC-MS/MS analysis; assay type: ADME, Macaca fascicularis, Liver; settings: s9, 1 µM
Plasma [29] = experiment: Drug metabolism in Sprague-Dawley rat plasma assessed as hydroxylated thiazole metabolite formation at 56.6 mg/kg, ip single dose by LC-MS/MS analysis; assay type: ADME, organism-based; set-up: dose 56.6 mg/kg, route intraperitoneal; settings: in vivo; how it was run: as §2
[30] = Intrinsic clearance in human hepatic cytosol at 1 uM; assay type: ADME, tissue-based, Liver; how it was run: as §5
[31] = Intrinsic clearance in cynomolgus monkey cryopreserved hepatocytes at 1 uM; assay type: ADME, cell-based, Macaca fascicularis, Hepatocyte; how it was run: as §6
[32] = Volume of distribution at steady state in Sprague-Dawley rat at 1 mg/kg, iv administered as single dose; assay type: ADME, organism-based; set-up: dose 1 mg/kg, route intravenous; settings: in vivo, read-out: Vdss; how it was run: as §4
[33] = Intrinsic clearance in human cryopreserved hepatocytes at 1 uM; assay type: ADME, cell-based, Hepatocyte; how it was run: as §6
[34] = Drug metabolism in human cryopreserved hepatocytes assessed as 3-fluoro-N-(4-methylthiazol-2-yl)-5-(6-oxo-1,6-dihydropyrimidin-5-yloxy)benzamide at 25 uM by LC-MS/MS analysis; assay type: ADME, cell-based, Hepatocyte; how it was run: as §3
[35] = Drug metabolism in Sprague-Dawley rat hepatic S9 fraction assessed as 3-(2,4-dioxo-1,2,3,4-tetrahydropyrimidin-5-yloxy)-5-fluoro-N-(thiazol-2-yl)benzamide at 25 uM by LC-MS/MS analysis; assay type: ADME, Liver; settings: s9, 25 µM
[36] = Intrinsic clearance in Sprague-Dawley rat hepatic S9 fraction at 1 uM; assay type: ADME, tissue-based, Liver; how it was run: as §5
[37] = Intrinsic clearance in cynomolgus monkey hepatic S9 fraction at 1 uM in presence of NADPH; assay type: ADME, tissue-based, Macaca fascicularis, Liver; how it was run: as §5
[38] = Plasma clearance in Sprague-Dawley rat at 1 mg/kg, iv administered as single dose; assay type: ADME, organism-based; set-up: dose 1 mg/kg, route intravenous; how it was run: as §4
[39] = Drug metabolism in cynomolgus monkey hepatic S9 fraction assessed as 3-(2,4-dioxo-1,2,3,4-tetrahydropyrimidin-5-yloxy)-5-fluoro-N-(thiazol-2-yl)benzamide at 1 uM by LC-MS/MS analysis; assay type: ADME, Macaca fascicularis, Liver; settings: s9, 1 µM
[40] = Plasma clearance in cynomolgus monkey at 1 mg/kg, iv administered as single dose; assay type: ADME, organism-based, Macaca fascicularis; set-up: dose 1 mg/kg, route intravenous
How it was run: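 Male cynomolgus monkeys (n = 2, about 3 kg) given 1 mg/kg i.v. via the saphenous vein in 10% ethanol/60% PEG400/30% isotonic saline. Femoral blood sampled from 0.033 to 24 h into chilled EDTA tubes; plasma kept at -80°C.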

[41] = Inhibition of group 2 mGluR (unknown origin); set-up: species or system Homo sapiens

Drug metabolism (Hepatocyte): metabolite_detected
Drug metabolism [1]: metabolite_detected
Drug metabolism [2]: metabolite_not_detected
Drug metabolism [3]: metabolite_not_detected
Retention_time (Plasma [4]): 12.55 min
Drug metabolism [5]: metabolite_not_detected
Drug metabolism [6]: metabolite_detected
Drug metabolism [7]: metabolite_not_detected
Drug metabolism [8]: metabolite_detected
Drug metabolism (Plasma [9]): metabolite_detected
Drug metabolism [10]: metabolite_detected
SMILES: Cc1csc(NC(=O)c2cc(F)cc(Oc3cnc[nH]c3=O)c2)n1

Drug metabolism [11]: metabolite_not_detected
Drug metabolism [12]: metabolite_not_detected
Drug metabolism [13]: metabolite_detected
half-life [14]: < 15 min
IC50 [15]: ≥ 10 µM
CLint at 1 µM [16]: 16 mL/min/kg
Drug metabolism [17]: metabolite_detected
IC50 [18]: ≥ 10 µM
Drug metabolism [19]: metabolite_not_detected
Drug metabolism [20]: metabolite_detected
CLint at 1 µM [21]: 96 mL/min/kg
CLint at 1 µM [22]: 54 mL/min/kg
CLint at 1 µM [23]: 34 mL/min/kg
Drug metabolism [24]: metabolite_detected
CLint at 1 µM [25]: 15 mL/min/kg
Retention_time (Plasma [4]): 14.5 min
Drug metabolism (Plasma [26]): metabolite_detected
Drug metabolism [27]: metabolite_not_detected
Drug metabolism [28]: metabolite_detected
Drug metabolism (Plasma [29]): metabolite_detected
CLint at 1 µM [30]: 3.7 mL/min/kg
CLint at 1 µM [31]: 194 mL/min/kg
Vd [32]: 0.81 L/kg
CLint at 1 µM [33]: 6.9 mL/min/kg
Drug metabolism [34]: metabolite_detected
Drug metabolism [35]: metabolite_detected
CLint at 1 µM [36]: 25 mL/min/kg
CLint at 1 µM [37]: 37 mL/min/kg
clearance [38]: 43 mL/min/kg
Drug metabolism [39]: metabolite_detected
clearance [40]: 24 mL/min/kg
IC50 [41]: ≥ 10 µM
SMILES: Cc1csc(NC(=O)c2cc(F)cc(Oc3cncnc3)c2)n1
